The text below walks through data of ChEMBL document CHEMBL1145889, “Potent and selective inhibitors of platelet-derived growth factor receptor phosphorylation. 3. Replacement of quinazoline moiety and improvement of metabolic polymorphism of 4-[4-(N-substituted (thio)carbamoyl)-1-piperazinyl]-6,7-dimethoxyquinazoline derivatives” (J Med Chem, 2003).

Common to all, as to type: ADME, organism-based
Series [1] is described as follows: Volume of distribution at steady state was determined after administering 1 mg/kg of compound intravenously in rat no.11 belonging to the phenotype EM (poor metaboliser). Also on record: dose 1 mg/kg, route intravenous. The following applies: in vivo, iv, read-out: Vdss. The gist of the method: (§1)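 Male Sprague–Dawley rats (n = 4) were first phenotyped by a 3 mg/kg oral dose. Plasma taken at 30 min was run on HPLC, and a metabolite peak present marked EM, absent marked PM. After a 1-week washout, each phenotype (n = 2) received 1 mg/kg intravenously. Plasma concentration was determined by HPLC.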

Series [2] is described as follows: Half-life period of intravenously administered compound (1 mg/kg) in rat no.9 belonging to the phenotype EM (extensive metaboliser). Particulars: in vivo, iv. The gist of the method: as §1
Series [3] can be described thus: Plasma clearance was determined after administering 1 mg/kg of compound intravenously in rat no.11 belonging to the phenotype […] (poor metaboliser). On the set-up: dose 1 mg/kg, route intravenous. The following applies: iv. In short, it runs like this:
as §1

Series [4] can be described thus: Half-life period of intravenously administered compound (1 mg/kg) in rat no.10 belonging to the phenotype […] (poor metaboliser). Particulars: in vivo, iv. In short, it runs like this:
as §1

The nature of series [5]: Half-life period of intravenously administered compound (1 mg/kg) in rat no.8 belonging to the phenotype EM (extensive metaboliser). Particulars: in vivo, iv. The gist of the method:
as §1

Series [6] can be described thus: Volume of distribution at steady state was determined after administering 1 mg/kg of compound intravenously in rat no.10 belonging to the phenotype […] (poor metaboliser). The following applies: in vivo, iv, read-out: Vdss. Also on record: dose 1 mg/kg, route intravenous. The gist of the method: as §1
Series [7] is described as follows: Volume of distribution at steady state was determined after administering 1 mg/kg of compound intravenously in rat no.9 belonging to the phenotype EM (extensive metaboliser). Also on record: dose 1 mg/kg, route intravenous. Particulars: in vivo, iv, read-out: Vdss. In short, it runs like this: as §1
Series [8] in a line: Volume of distribution at steady state was determined after administering 1 mg/kg of compound intravenously in rat no.8 belonging to the phenotype EM (extensive metaboliser). Also on record: dose 1 mg/kg, route intravenous. The following applies: in vivo, iv, read-out: Vdss. The gist of the method:
as §1

A short description of series [9]: Plasma clearance was determined after administering 1 mg/kg of compound intravenously in rat no.9 belonging to the phenotype EM (extensive metaboliser). On the set-up: dose 1 mg/kg, route intravenous. The following applies: iv. The gist of the method: as §1
Series [10] can be described thus: Plasma clearance was determined after administering 1 mg/kg of compound intravenously in rat no.8 belonging to the phenotype EM (extensive metaboliser). Also on record: dose 1 mg/kg, route intravenous. Particulars: iv. In short, it runs like this: as §1
A short description of series [11]: Pharmacokinetic parameter (AUC) was determined after administering 1 mg/kg of compound intravenously in rat no.8 belonging to the phenotype EM (extensive metaboliser). Particulars: in vivo, iv. On the set-up: dose 1 mg/kg, route intravenous. In short, it runs like this:
as §1

The nature of series [12]: Pharmacokinetic parameter (AUC) was determined after administering 1 mg/kg of compound intravenously in rat no.9 belonging to the phenotype EM (extensive metaboliser). On the set-up: dose 1 mg/kg, route intravenous. The following applies: in vivo, iv. In short, it runs like this:
as §1

Series [13] in a line: Half-life period of intravenously administered compound (1 mg/kg) in rat no.11 belonging to the phenotype […] (poor metaboliser). The following applies: in vivo, iv. The gist of the method:
as §1

Series [14] is described as follows: Pharmacokinetic parameter (AUC) was determined after administering 1 mg/kg of compound intravenously in rat no.10 belonging to the phenotype […] (poor metaboliser). Also on record: dose 1 mg/kg, route intravenous. Particulars: in vivo, iv. The gist of the method: as §1
A short description of series [15]: Plasma clearance was determined after administering 1 mg/kg of compound intravenously in rat no.10 belonging to the phenotype […] (poor metaboliser). Also on record: dose 1 mg/kg, route intravenous. Particulars: iv. In short, it runs like this: as §1
The nature of series [16]: Pharmacokinetic parameter (AUC) was determined after administering 1 mg/kg of compound intravenously in rat no.11 belonging to the phenotype […] (poor metaboliser). Also on record: dose 1 mg/kg, route intravenous. Particulars: in vivo, iv. In short, it runs like this:
as §1

Where [17] appears, read: read-out: T1/2 alpha (converted).
[18] abbreviates: read-out: T1/2 beta (converted).

A word on the clearance: it is a measure of how efficiently the substance is removed, as volume per time. A low value points to inefficient removal. Usually AUC stands for concentration integrated over time. Low readings indicate low exposure, high ones high exposure. On to `COCCOc1cc2c(N3CCN(C(=O)Nc4ccc(C#N)cc4)CC3)ncnc2cc1OC`, for which the Vd came to 0.286 L/kg in series [1], 0.232 L/kg in series [6], 0.252 L/kg in series [7] and 0.215 L/kg in [8]. Besides, the half-life in [2] (setting [17]) was 2.99 min; in series [2] (setting [18]) it was 15.7 min; in series [4] (setting [17]), 1.9 min; in [4] (setting [18]), 15.5 min; in [5] (setting [17]) it was 2.69 min; in series [5] (setting [18]), 13.8 min. For the same compound, the results for the half-life in series [13] (setting [17]) and in [13] (setting [18]) were 3.58 min and 13.1 min, respectively. Further, the clearance in series [3] is 17.5 mL/min/kg; in series [9] it was 13.2 mL/min/kg; in series [10], 14.4 mL/min/kg; in [15], 13.1 mL/min/kg. The AUC stood at 1160 ng·h/mL in series [11], 1260 ng·h/mL in series [12], 1280 ng·h/mL in series [14] and 950 ng·h/mL in series [16].
